Usually Inhibition stands for the drop in the measured response relative to a control, in per cent. A low value points to little suppression. One may read the inhibition in vivo as the relative decrease from the control value, in per cent. By pKi is commonly meant −log10 of the Ki, conventionally taken in molar units. What is called pIC50 is the negative decadic logarithm of the IC50, by convention in mol/L. A low value points to a large IC50.

Consider 10 molecules from ChEMBL document CHEMBL1129796, “(E)-3-[6-[[(2,6-dichlorophenyl)thio]methyl]-3-(2-phenylethoxy)-2- pyridinyl]-2-propenoic acid: a high-affinity leukotriene B4 receptor antagonist with oral antiinflammatory activity” (J Med Chem, 1996).

Each structure is given as a SMILES string. pIC50, pKi: −log10 of the molar value.

Test [1] relates to Mus musculus. The test can be described thus: Effect on Arachidonic Acid-Induced Mouse Ear Inflammation expressed as percent inhibition of MPO at 500 ug/ear of topical administration.
Test [2] deals with Mus musculus. The test can be described thus: Dose required to inhibit 50% of arachidonic acid-induced inflammation after topical administration obtained from dose-response curves. Format: functional.
Test [3] deals with Mus musculus. The test can be described thus: Effect on Arachidonic Acid-Induced Mouse Ear Inflammation expressed as percent inhibition of MPO at 50 mg/kg of oral administration. Format: functional. In short, it runs like this: (§1)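 Balb/c mice (20 g; N=6-10 vehicle, typically 5-6 per drug group) dosed intragastrically with compound in distilled water. Thirty minutes later, 1.0 mg arachidonic acid in 20 µL cold acetone applied to left ear. Ear thickness measured 1 h later. Left ears then harvested and MPO activity read spectrophotometrically (Bradley method). ED50 from multiple dose–response studies (4–5 doses) by linear regression.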

The test system of test [4] is Mus musculus. The test can be described thus: Dose required to inhibit 50% of arachidonic acid-induced inflammation after oral administration obtained from dose-response curves. Format: functional. In short, it runs like this: as §1
In test [5] the test system is Mus musculus. The test can be described thus: Effect on Arachidonic Acid-Induced Mouse Ear Inflammation expressed as percent inhibition of MPO at 25 mg/kg of oral administration. It is filed as functional. Summed up:
as §1

The target in test [6] is Leukotriene B4 receptor 1 (Homo sapiens, UniProt Q15722). The test can be described thus: Inhibition of [3H]LTB4 binding to human neutrophils. Summed up: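 Intact human PMNs (10^6; >90% neutrophils, >95% viable) incubated with 0.2 nM [3H]LTB4 for 20 min at 0 °C in Hanks balanced salt solution with 0.1% ovalbumin. Compound tested at 0.1 nM–10 µM; nonspecific binding defined with 1 µM unlabeled LTB4. Bound ligand separated by filtration and counted by scintillation. Duplicate curves of 5–8 concentrations, at least two assays.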
Chain of Leukotriene B4 receptor 1 (Q15722 whole entry): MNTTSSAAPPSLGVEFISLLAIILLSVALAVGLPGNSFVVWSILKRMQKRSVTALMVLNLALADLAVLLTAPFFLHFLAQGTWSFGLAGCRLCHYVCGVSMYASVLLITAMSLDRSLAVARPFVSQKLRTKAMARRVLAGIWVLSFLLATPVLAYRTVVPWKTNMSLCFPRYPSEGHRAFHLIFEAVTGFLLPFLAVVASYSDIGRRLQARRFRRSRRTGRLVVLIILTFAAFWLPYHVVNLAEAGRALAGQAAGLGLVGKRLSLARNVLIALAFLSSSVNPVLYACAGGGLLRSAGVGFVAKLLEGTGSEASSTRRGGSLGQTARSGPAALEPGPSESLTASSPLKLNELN

The test system of test [7] is Mus musculus. The test can be described thus: Effect on Arachidonic Acid-Induced Mouse Ear Inflammation expressed as percent inhibition of MPO at 1000 ug/ear of topical administration. Format: functional.
For test [8], the target named is Cysteinyl leukotriene receptor 1 (Homo sapiens, UniProt Q9Y271). The test can be described thus: Inhibitory concentration LTB4 with [3H]LTD4 in LTD4 receptor binding assay.
Chain of Cysteinyl leukotriene receptor 1 (Q9Y271 whole entry, looked up): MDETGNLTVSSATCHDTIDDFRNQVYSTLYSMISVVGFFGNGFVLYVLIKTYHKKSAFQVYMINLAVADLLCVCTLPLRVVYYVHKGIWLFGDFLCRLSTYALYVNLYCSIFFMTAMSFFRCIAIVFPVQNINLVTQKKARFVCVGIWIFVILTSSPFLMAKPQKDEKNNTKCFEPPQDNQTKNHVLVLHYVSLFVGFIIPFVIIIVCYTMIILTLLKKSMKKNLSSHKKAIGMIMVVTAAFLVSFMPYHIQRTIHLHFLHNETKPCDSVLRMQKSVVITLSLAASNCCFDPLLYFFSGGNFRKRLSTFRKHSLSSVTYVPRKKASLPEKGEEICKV
In test [9] the target is T1, Polyunsaturated fatty acid 5-lipoxygenase (Rattus norvegicus, UniProt P12527).
T1 sequence (P12527 whole entry): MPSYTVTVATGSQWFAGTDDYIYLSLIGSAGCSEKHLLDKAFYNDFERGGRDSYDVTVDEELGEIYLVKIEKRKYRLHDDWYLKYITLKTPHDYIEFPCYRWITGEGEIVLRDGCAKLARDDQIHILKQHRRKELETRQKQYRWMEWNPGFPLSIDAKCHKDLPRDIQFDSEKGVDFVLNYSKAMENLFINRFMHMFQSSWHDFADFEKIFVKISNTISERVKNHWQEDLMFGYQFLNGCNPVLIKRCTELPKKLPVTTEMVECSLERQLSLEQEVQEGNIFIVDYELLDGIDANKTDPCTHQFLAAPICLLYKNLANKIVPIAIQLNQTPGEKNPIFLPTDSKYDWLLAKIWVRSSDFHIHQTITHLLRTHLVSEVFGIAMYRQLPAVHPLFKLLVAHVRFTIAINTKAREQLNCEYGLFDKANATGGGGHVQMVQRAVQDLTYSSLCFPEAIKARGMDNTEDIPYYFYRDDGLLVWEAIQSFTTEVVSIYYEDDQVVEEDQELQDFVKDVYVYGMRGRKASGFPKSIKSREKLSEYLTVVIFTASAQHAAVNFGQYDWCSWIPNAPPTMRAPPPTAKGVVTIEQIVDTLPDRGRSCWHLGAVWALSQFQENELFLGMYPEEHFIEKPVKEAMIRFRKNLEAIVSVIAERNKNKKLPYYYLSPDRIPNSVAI
The test can be described thus: Concentration required to inhibit RBL-1 supernatant 5-lipoxygenase.

A further test is filed under the species Homo sapiens. The test can be described thus: Concentration required to block LTB4 induced degranulation in human PMNs. It is filed as functional. In short, it runs like this: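 Washed human PMNs (10^6, isolated by Ficoll-Hypaque, dextran sedimentation, hypotonic lysis) in 1 mL Earls balanced salt solution with 20 mM HEPES, 0.1% ovalbumin. Preincubated 10 min with 5 µg/mL cytochalasin B, then compound or vehicle 5 min at 37 °C, then 100 nM LTB4 for 3 min. Supernatant MPO measured kinetically at 460 nm (o-dianisidine/H2O2, pH 6.0). Four curves of 5–7 concentrations; mean IC50 ± SEM.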

Test [10] relates to Mus musculus. The test can be described thus: Effect on Arachidonic Acid-Induced Mouse Ear Inflammation expressed as percent inhibition of MPO at 50 ug/ear of topical administration. Format: functional.

Take `COc1ccc(CCCCCCCCOc2ccc(C[S+]([O-])c3cccc(N)c3)nc2/C=C/C(=O)O)cc1` (stereo not drawn): the Inhibition in the test on Mus musculus [1] came to 55%. In the test with Mus musculus [2], this molecule had an ED50 of 350 ug ear-1. The same molecule gave an inhibition in vivo at 50 mg/kg in the test on Mus musculus [3] of 0%.

Consider `O=C(O)/C=C/c1nc(CSc2c(Cl)cccc2Cl)ccc1OCCc1ccc(F)cc1`, for which, in the test with Mus musculus [4], the ED50 was 14.1 mg/kg. This molecule also yielded an inhibition in vivo at 25 mg/kg in the test on Mus musculus [5] of 75%. Further, the pKi in test [6] was 8.82.

Regarding `COc1ccc(CCCCOc2ccc(CSc3ccccc3)nc2/C=C/C(=O)O)cc1`, the Inhibition in the test on Mus musculus [7] worked out at 49%. For the same molecule, the pKi in test [6] was 8.55. Moreover, at 50 mg/kg the inhibition in vivo with Mus musculus [3] was 26%.

In turn, `O=C(O)/C=C/c1nc(CSc2c(Cl)cccc2Cl)ccc1OCCCc1ccccc1` showed a pKi in test [6] of 8.85.

Molecule `O=C(O)/C=C/c1nc(CSc2c(Cl)cccc2Cl)ccc1OCc1ccc(F)cc1` showed a pKi in [6] of 7.92.

In the case of `O=C(O)/C=C/c1nc(CSc2c(Cl)cccc2Cl)ccc1OCCc1ccc(Cl)cc1`, the pKi in [6] is 8.89.

On to `COc1ccc(CCOc2ccc(CSc3c(Cl)cccc3Cl)nc2/C=C/C(=O)O)cc1`, for which, in test [6], the pKi was 8.92.

In the test on Mus musculus [7], `COc1ccc(CCCCOc2ccc(CSc3c(Cl)cccc3Cl)nc2/C=C/C(=O)O)cc1` registered an Inhibition of 82%. The ED50 with Mus musculus [4] came to 57.6 mg/kg. Further, the pKi in [6] was 8.82. In the test with Mus musculus [3], this molecule came in with an inhibition in vivo at 50 mg/kg of 54%.

In the case of `COc1ccc(CCCCCCCCOc2ccc(CSCc3cccc(C(=O)O)c3)nc2/C=C/C(=O)O)cc1`, in the test on Mus musculus [1], the Inhibition came out at 69%. In the test on Mus musculus [2], this molecule displayed an ED50 of 390 ug ear-1. Further, the inhibition in vivo at 50 mg/kg with Mus musculus [3] came out at 0%.

As for `O=C(O)/C=C/c1nc(CSc2c(Cl)cccc2Cl)ccc1OCCc1ccccc1` [TICOLUBANT], the pIC50 in [8] was 4.77; in test [9], 5.09; in the test filed under Homo sapiens it was 7.28. The values for the ED50 in the test with Mus musculus [4] and in the test on Mus musculus [2] were 14.8 mg/kg and 8 ug ear-1, respectively. For the same molecule, 25 mg/kg produced 70% inhibition in vivo with Mus musculus [5]. Moreover, the Inhibition in the test with Mus musculus [10] stood at 83%. For the same molecule, the pKi in test [6] is 9.11.
